Screening data: PubChem BioAssay, several laboratories
Only some compounds are listed: those with a hit (about 1.4% of all), similar ones and a draw of the others.
CASP6 VEID inh: human caspase-6 inhibitors, primary screen, biochemical, VEID-R110 fluorescence, single point, set 2. 350,000 tested, 0.53% active. purified caspase-6, Z-VEID-R110 cleavage fluorescence. inhibition, % at 12.5 µM;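 active = mean inhibition across replicates at least about 35%, with every replicate also reaching that limit, limit read from the data; inconclusive = only one of the two criteria met; inactive = neither criterion met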;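 note: 0% = median of neutral control wells and 100% = no fluorescence left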
Target sequence (P55212 24-179 limits assumed): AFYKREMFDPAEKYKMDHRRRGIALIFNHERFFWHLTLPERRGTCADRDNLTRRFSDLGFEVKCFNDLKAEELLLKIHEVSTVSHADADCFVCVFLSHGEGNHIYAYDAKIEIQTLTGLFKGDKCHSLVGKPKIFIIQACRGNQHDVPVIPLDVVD
Target sequence (P55212 194-293 limits assumed): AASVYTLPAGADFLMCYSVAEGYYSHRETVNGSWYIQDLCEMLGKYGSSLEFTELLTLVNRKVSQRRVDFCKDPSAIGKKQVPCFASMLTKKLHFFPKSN
Vif imaging: HIV Vif self-association inhibitors, primary screen, imaging, HEK293T, single point | AID 602346, 2012 | inhibition, % at 7.49 µM | 340,000 tested, 0.35% active | HEK293T cells, Vif self-association by quenched fluorescence, 24 h; in the data active = inhibition above about 50%, passing the limit was not always enough; inconclusive = no clear call, values can overlap the other calls; inactive = below about 31%
T cell modulator: modulators of CD8 T cell-vesicle binding, primary screen, mouse 2C CD8+ T cells, flow cytometry. 2C CD8+ T cell-vesicle binding; stronger effect = lower value. response (vesicle binding), % at 7 µM. 330,000 tested, 0.068% active. AID 2052, 2009;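 active = response, share of CD8 T cells binding vesicles, and their 90th percentile fluorescence all below set limits, cut at about 80% in these data, passing the limit was not always enough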;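 note: values below 100% mean blocked vesicle binding to the CD8+ T cells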
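Material: murine 2C transgenic CD8+ T lymphocytes / Also added: QL9-peptide-loaded Drosophila micro-vesicles bearing Ld, ICAM-1 and B7-1 / Schedule: binding step 1.5 h, 37 °C, antibody labelling 20 min, ice / Signal: flow cytometry, PE anti-B7-1 (FL2) versus Alexa647 anti-CD8 (FL8), PFA-fixed / Evaluation: percent CD8+ FL2 mean versus row control / Benchmarks: naked versus QL9-loaded vesicles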
Myeloid diff 2: induction of myeloid progenitor differentiation, primary screen, cell-based, flow cytometry, MLPCN library; AID 624256, 2012; ER-HoxA9 myeloid progenitors, lysozyme-GFP differentiation; 360,000 tested, 1% active; calls only at 10 µM;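 active = normalized GFP-positive differentiation at or above the plate's own cutoff, the solvent-only control mean plus 3 SD; inconclusive = no clear call, values can overlap the other calls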;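 note: cells exposed to compound for four days before flow analysis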
CASP1 counter: human caspase-1 inhibitors, dose response, selectivity assay for caspase-6 inhibitor project, biochemical, Z-YVAD-R110 fluorescence, cherry-pick, set 2; shares compounds with CASP6 VEID inh; purified caspase-1, Z-YVAD-R110 cleavage fluorescence; activity change, negative = inhibition, % at 35 µM; 100 tested, under 10 active;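 active = compounds lowering fluorescence whose fitted half-maximal concentration is no more than twice their top tested dose; inconclusive = flat fit with 30 to 70% inhibition, or poor fit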
* marks the source's active call; other numbers are inactive results; i = inactive; u = inconclusive; x = no result given.

SMILES | CASP6 VEID inh | Vif imaging | T cell modulator | Myeloid diff 2 | CASP1 counter
Cc1cc(C=O)c(C)n1-c1ccc(Cl)c(C(=O)O)c1 | 54* | -2 | 178 | i | 3
C[C@@H]1CN([C@H](C)CO)C(=O)c2cc(NC(=O)CCC(F)(F)F)ccc2O[C@@H](C)CCCCO[C@H]1CN(C)S(=O)(=O)c1cccs1 | 1 | x | x | x | x
Oc1cc(NCCN2CCOCC2)cc2cccnc12 | 90* | -5 | 352 | i | -2
CCCCN(C(=O)c1cccc(-n2cccc2)c1)c1c(N)n(CCC)c(=O)[nH]c1=O | 41* | -3 | 34 | i | 8
O=C(O)C1CCCCC1C(=O)Nc1cccc(Br)c1 (centres undefined) | 75* | -4 | 239 | i | -2
O=C(C[C@H]1CC[C@@H](NC(=O)c2ccc3c(c2)OCO3)[C@@H](CO)O1)NCc1ccc(Cl)cc1 | -1 | x | x | x | x
COc1ccc2c(c1O)C(=O)c1ccccc1C2=O | x | x | 374 | x | x
COc1cc(NCCCCC(C)N)c2nccc(C)c2c1 (centres undefined) | 93* | -2 | x | i | -5
Cc1ccc(S(=O)(=O)CCC(=O)Nc2ccc3c(c2)OCO3)cc1 | x | 0 | 134 | i | x
C[C@H](CO)N1C[C@H](C)[C@H](CN(C)Cc2ccc(C(=O)Nc3ccccc3N)cc2)Oc2c(NS(=O)(=O)c3cccs3)cccc2C1=O | 1 | x | x | x | x
CC(CNc1ccccc1O)C(=O)O (centres undefined) | 56* | -3 | 278 | i | -2
COc1cccc(S(=O)(=O)N[C@@H]2CC[C@@H](CCNC(=O)Nc3cc(F)ccc3F)O[C@@H]2CO)c1 | 1 | x | x | x | x
COCCn1c2nc(=O)n(-c3ccccc3)c(=O)c-2nc2ccccc21 | 70* | 0 | x | u | 5
O=C(CCc1ccccc1)Nc1ccc(NC(=O)c2ccco2)cc1 | 0 | 10 | 256 | i | x
Oc1cc(O)cc(C=Cc2ccc(O)c(O)c2)c1 | 76* | x | x | x | -8
CN1CCN(C(=O)C[C@H]2CC[C@@H](NS(=O)(=O)c3cccc(F)c3)[C@H](CO)O2)CC1 | -6 | x | x | x | x
O=C(CN1CCN(S(=O)(=O)c2ccc(F)cc2)CC1)Nc1cc(C(F)(F)F)ccc1Cl | x | 1 | 246 | i | x
Cc1ccccc1-c1ccc([C@@H]2[C@H](CO)N3C(=O)CN(C(=O)c4ccncc4)C[C@@H]23)cc1 | 2 | x | x | x | x
Cc1cccc(NC(=O)CNC(=O)c2cccc(-n3cccc3)c2)c1C | 83* | -11 | 544 | i | 0
CCNC(=O)[C@@H]1[C@@H](CO)[C@@H]2Cn3c(ccc(-c4cncnc4)c3=O)[C@@H]2N1C(=O)c1ccccc1F | 2 | x | x | x | x
COc1ccc(NC(=O)CN(C)C(=O)c2cccc(-n3cccc3)c2)cc1 | 51* | 1 | i | i | -3
O=C(O)CC(CCc1ccccc1)OC1OC(CO)C(O)C(O)C1O (centres undefined) | 71* | -15 | i | i | 22
N#C/C(=C/c1cc(Cl)c(O)c(Cl)c1)C(=O)N1CCCCC1 | 1 | -4 | 189 | x | x
O=C(COC(=O)c1ccccc1)Nc1ncc([N+](=O)[O-])s1 | 84* | -11 | 255 | i | -7
COc1ccc(S(=O)(=O)Nc2ccc3c(c2)C(=O)N([C@@H](C)CO)C[C@H](C)[C@H](CN(C)C(=O)c2ccccc2)OCCCC[C@H](C)O3)cc1 | -1 | x | x | x | x
SMILES | CASP6 VEID inh | Vif imaging | T cell modulator | Myeloid diff 2 | CASP1 counter
CCOC(=O)c1sc2nc(OCCN3CCOCC3)cc(C)c2c1N | 82* | x | x | i | 5
CCCc1nc2c(=O)n(C)c(=O)nc-2n(C)n1 | 96* | 3 | x | u | -12
Cc1ccc(NC(=O)CN(C)C(=O)c2cccc(-n3cccc3)c2)cc1 | 82* | -1 | x | i | 11
C/C(Cl)=C\Cn1c(N2CCCC2)nc2c1c(=O)[nH]c(=O)n2C | x | -1 | 233 | i | x
Cc1ccc(C(=O)N(Nc2nc3ccccc3s2)C(=O)c2ccc(C)cc2)cc1 | -1 | -15 | 228 | i | x
Cn1nc(-c2ccccn2)nc2c(=O)n(C)c(=O)nc1-2 | 95* | -29 | 135 | u | -3
COc1ccc(CN(C)C[C@@H]2Oc3ccc(NC(=O)CCC(F)(F)F)cc3CC(=O)N([C@H](C)CO)C[C@H]2C)cc1 | 0 | x | x | x | x
O=[N+]([O-])c1c(Nc2ccccn2)cc(Cl)c2nonc12 | 59* | -8 | 56 | u | -1
COc1ccc(NS(=O)(=O)c2ccc3c(c2)[C@H]2C=CC[C@H]2[C@@H](c2ccc(C(=O)O)cc2)N3)cc1 | 53* | 23 | 189 | i | 3
NS(=O)(=O)c1ccc(N/N=C/c2ccc(O)cc2O)c([N+](=O)[O-])c1 | 1 | -11 | 91 | i | x
O=c1cc2oc3cc(O)c(O)cc3c(-c3ccccc3[N+](=O)[O-])c-2cc1O | 96* | 5 | 381 | i | -1
Cn1c(=O)c2c(-c3ccccc3)n(-c3ccc(N)cc3)cc2n(C)c1=O | 83* | 0 | x | i | -1
CCS(=O)(=O)N[C@H]1C=C[C@@H](CC(=O)NCc2ccc(Cl)cc2)O[C@@H]1CO | 0 | x | x | x | x
CCCN(C(=O)c1cccc(-n2cccc2)c1)c1c(N)n(Cc2ccccc2)c(=O)[nH]c1=O | 71* | -2 | 210 | i | 9
C=CCN1C(=O)/C(=C/c2ccsc2)SC1=S | -3 | -2 | 104 | i | x
C[C@H](CO)N1C[C@H](C)[C@H](CN(C)C(=O)Nc2ccccc2)Oc2ccc(NC(=O)Nc3cccc4ccccc34)cc2CC1=O | -1 | x | x | x | x
C[C@H](CO)N1C[C@H](C)[C@@H](CN(C)S(=O)(=O)c2cccs2)Oc2ncc(/C=C/c3ccccc3)cc2C1=O | 6 | x | x | x | x
Nc1cc2c(cc1Br)[nH]c(=O)c1ccccc12 | 42* | 8 | x | i | 6
